Measurements: ChEMBL document CHEMBL1765024, “Fluorescent cyclin-dependent kinase inhibitors block the proliferation of human breast cancer cells” (Bioorg Med Chem, 2011)
Calls of active or inactive are those of the source. No cut-off for these calls is given here.

Columns and labels:
[1] = target: T1, Cyclin-dependent kinase 5/CDK5 activator 1 (Homo sapiens) (UniProt Q00535+Q15078); settings: at 0.1 µM
[2] = target: CDK9/cyclin T1 (Homo sapiens) (UniProt O60563+P50750); assay: Inhibition of at human CDK9/cyclin T1 at 0.1 uM after 40 mins relative to control; type: protein-complex assay
In short: (§1)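 Radiometric screen at 100 nM compound against purified human CDK/cyclin (5–10 mU). Incubation 40 min at room temperature, stopped with phosphoric acid. Read by filtermat scintillation. Activity expressed as % of control, N = 2.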

[3] = test system: MDA-MB-231; assay: Cell cycle arrest in human MDA-MB-231 cells assessed as accumulation at G2/M phase at 5 to 10 uM after 16 to 40 hrs using propidium iodide staining by flow cytometry; type: functional, cell-based
In short: (§2)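 Asynchronous cells were treated with 5 or 10 µM compound or DMSO for 24 h (also 16 and 40 h). They were trypsinized, washed in PBS and fixed/permeabilized in 70% ethanol. Staining was with RNase and propidium iodide for 30 min in the dark at room temperature, followed by flow cytometry. Phase percentages are given minus DMSO control; mean of triplicates.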

[4] = test system: MCF7; assay: Drug uptake in human MCF7 cell cytoplasm at 10 uM after 1 hr using propidium iodide staining by two-photon confocal microscopy; type: ADME, cell-based; settings: mcf7, 1 h
In short: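 Cells (5 × 10^5) were treated with 10 µM compound for 1 h, PBS-washed and fixed in 4% formaldehyde. Nuclei were stained with propidium iodide for 5 min before mounting. Imaging used two-photon confocal microscopy, 63× oil, excitation 720 nm, emission 480–520 nm, with DIC for morphology.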

[5] = target: T1, Cyclin-dependent kinase 5/CDK5 activator 1 (Homo sapiens); settings: at 0.1 µM; remark: listed apart in the source
[6] = test system: MCF7; assay: Induction of apoptosis in human MCF7 cells assessed as necrotic cells at 10 uM after 24 hrs using annexinV-propidium iodide staining by flow cytometry (reference value: 12.09%); type: functional
[7] = test system: MDA-MB-231; assay: Cell cycle arrest in human MDA-MB-231 cells assessed as accumulation at G2/M phase treated at 10 uM for 24 hrs measured after drug washout following 48 hrs growth recovery using propidium iodide staining by flow cytometry; type: functional, cell-based
In short: (§3)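 Exponentially growing cells exposed 24 h, then held a further 48 h in compound-free medium. Cells trypsinized, pelleted, PBS-washed, permeabilized in 70% ethanol, stained 30 min in the dark at room temperature with PI plus RNase, and analysed by flow cytometry. Phase percentages given after subtracting untreated control. Mean of triplicate experiments.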

[8] = test system: MCF7; assay: Induction of apoptosis in human MCF7 cells assessed as late apoptotic cells at 10 uM after 24 hrs using annexinV-propidium iodide staining by flow cytometry (reference value: 13.35%); type: functional
[9] = test system: MCF7; assay: Induction of apoptosis in human MCF7 cells assessed as decrease in cell number at 10 uM after 48 hrs using propidium iodide staining by confocal microscopic analysis; type: functional, cell-based
[10] = test system: MDA-MB-231; assay: Induction of apoptosis in human MDA-MB-231 cells assessed as decrease in caspase 7 protein level at 10 uM after 48 hrs by Western blotting; type: functional, cell-based
[11] = test system: MCF7; assay: Induction of apoptosis in human MCF7 cells assessed as early apoptotic cells at 10 uM after 24 hrs using annexinV-propidium iodide staining by flow cytometry (reference value: 4.24%); type: functional
[12] = test system: MDA-MB-231; assay: Induction of apoptosis in human MDA-MB-231 cells assessed as induction of PARP cleavage at 10 uM after 48 hrs by Western blotting; type: functional, cell-based
In short: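 MDA-MB-231 cells were treated with vehicle or 10 µM compound for 48 h (and 72 h). Lysates were cleared and protein measured by BCA. Equal protein was run on 10% SDS–PAGE and transferred to PVDF, blocked in 5% milk overnight, and probed 2 h with anti-Bcl-2, Bax or PARP. HRP secondary was applied for 1 h, with ECL detection.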

[13] = test system: MCF7; assay: Induction of apoptosis in human MCF7 cells assessed as viable cells at 10 uM after 24 hrs using annexinV-propidium iodide staining by flow cytometry (reference value: 70.32%); type: functional; settings: MCF7, 24 h, read-out: Activity
[14] = test system: MCF7; assay: Drug uptake in human MCF7 cell cytoplasm at 10 uM after 3 to 24 hrs using propidium iodide staining by two-photon confocal microscopy; type: ADME, cell-based; settings: mcf7, 10 µM
[15] = test system: MCF7; assay: Cell cycle arrest in human MCF7 cells assessed as accumulation at sub G1 phase at 5 to 10 uM after 24 hrs using propidium iodide staining by flow cytometry; type: functional, cell-based
In short: as §2

[16] = target: Cyclin-dependent kinase 7/ cyclin H (Homo sapiens) (UniProt P51946+P50613); assay: Inhibition of human CDK7/cyclinH/MAT1 at 0.1 uM after 40 mins relative to control; type: protein-complex assay
In short: as §1

[17] = test system: MDA-MB-231; assay: Induction of apoptosis in human MDA-MB-231 cells assessed as aberrant gross morphological changes at 10 uM after 48 hrs using propidium iodide staining by confocal microscopic analysis; type: functional, cell-based
[18] = test system: MDA-MB-231; assay: Cell cycle arrest in human MDA-MB-231 cells assessed as accumulation at G2/M phase treated at 5 uM for 24 hrs measured after drug washout following 48 hrs growth recovery using propidium iodide staining by flow cytometry; type: functional, cell-based
In short: as §3

[19] = test system: MDA-MB-231; assay: Drug uptake in human MDA-MB-231 cell cytoplasm at 10 uM after 3 to 24 hrs using propidium iodide staining by two-photon confocal microscopy; type: ADME, cell-based; settings: mda-mb-231, 10 µM
[20] = test system: MCF7; assay: Antiproliferative activity against human MCF7 cells expressing estrogen receptor after 48 hrs by WST-1 assay; type: functional, cell-based; settings: MCF7, 48 h
In short: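 Cells seeded at 3000/well in DMEM with 10% FBS and left 24 h. Compounds in DMSO were serially diluted in medium (1–100 µM) and added in triplicate. WST-1 was read 48 h after addition: 2–3 h incubation, absorbance at 450 nm with 630 nm reference. IC50 interpolated from log concentration versus fraction surviving; mean (SEM) of triplicate experiments.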

[21] = test system: MDA-MB-231; assay: Induction of apoptosis in human MDA-MB-231 cells assessed as decrease in cell number at 10 uM after 48 hrs using propidium iodide staining by confocal microscopic analysis; type: functional, cell-based
[22] = test system: MDA-MB-231; assay: Cell cycle arrest in human MDA-MB-231 cells assessed as accumulation at sup G1 phase at 5 to 10 uM after 24 hrs using propidium iodide staining by flow cytometry; type: functional, cell-based
In short: as §2

[23] = test system: MDA-MB-231; assay: Induction of apoptosis in human MDA-MB-231 cells assessed as reduction of cdc2 phosphorylation at Y15 regulatory site at 10 uM by Western blot analysis; type: functional, cell-based; settings: TDE = time-dependent effect
In short: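 MDA-MB-231 cells were treated with 10 µM compound for 1, 3, 6, 12 and 24 h and lysed. Equal protein was resolved by 10% SDS–PAGE and immunoblotted for phospho-cdc2 (T161, Y15), cdc2 and cyclin B, with actin as loading standard and ECL detection.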

[24] = Antiproliferative activity against human CL 10.3 cells expressing p-glycoprotein after 72 hrs by WST-1 assay; type: functional, cell-based
In short: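 MCF-7 and its P-glycoprotein-overexpressing MDR subline CL 10.3 were grown in DMEM with 10% heat-inactivated FBS. Compounds in DMSO were serially diluted in medium and given to cells for 72 h. Read-out was WST-1 reduction (450 nm, 630 nm reference). IC50 interpolated from log concentration versus fraction surviving; mean (SEM) of triplicates. Ratio is CL 10.3 IC50 over MCF-7 IC50.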

T1 sequence (Q00535 whole entry): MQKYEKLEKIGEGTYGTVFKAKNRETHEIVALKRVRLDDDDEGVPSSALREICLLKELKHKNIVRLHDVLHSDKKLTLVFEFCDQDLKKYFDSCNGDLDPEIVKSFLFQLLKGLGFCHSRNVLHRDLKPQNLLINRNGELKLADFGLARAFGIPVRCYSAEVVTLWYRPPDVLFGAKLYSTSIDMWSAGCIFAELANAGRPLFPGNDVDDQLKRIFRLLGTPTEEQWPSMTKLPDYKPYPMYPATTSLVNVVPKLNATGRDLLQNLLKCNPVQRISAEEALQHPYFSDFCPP
T1 sequence (Q15078 99-307 partner limits assumed): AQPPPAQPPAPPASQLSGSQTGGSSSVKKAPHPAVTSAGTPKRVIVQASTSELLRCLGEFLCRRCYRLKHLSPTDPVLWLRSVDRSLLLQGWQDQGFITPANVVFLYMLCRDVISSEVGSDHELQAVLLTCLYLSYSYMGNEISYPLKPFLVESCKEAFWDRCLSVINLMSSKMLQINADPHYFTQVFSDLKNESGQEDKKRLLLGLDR

- inhibition [1]: 66%
- inhibition [2]: 67%
- Activity [4]: Active
- inhibition [5]: 75%
- Activity [14]: Active
- inhibition [16]: 69%
- Activity [19]: Active
- IC50 [20]: 10 µM
SMILES: CC(C)[C@H](CO)Nc1nc(Nc2ccc(C(=O)NCCNS(=O)(=O)c3cccc4c(N(C)C)cccc34)c(Cl)c2)c2ncn(C(C)C)c2n1
- Activity [3]: Active
- Activity [6]: 17.15%
- Activity [7]: Active
- Activity [8]: 23.47%
- Activity [9]: Active
- Activity [10]: Active
- Activity [11]: 10.53%
- Activity [12]: Active
- viability at 10 µM [13]: 48.9%
- Activity [15]: Active
- Activity [17]: Active
- Activity [18]: Active
- Activity [21]: Active
- Activity [22]: Active
- inhibition [23]: tde
- IC50 [24]: 44.1 µM
